Assay [1] can be described thus: Inhibition of beta-lactamase AmpC. Put shortly: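 Cuvette assay with 1 nM AmpC β-lactamase and 200 µM nitrocefin, Triton X-100 at either 0.00002 or 0.1%. Compound and enzyme preincubated 5 min, then substrate added to start the reaction.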
Assay [2] is described as follows: Inhibition of chymotrypsin. Put shortly:
(§1)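 Chymotrypsin (28 nM) preincubated 5 min with inhibitor, then reaction started with 200 µM N-succinyl-Ala-Ala-Pro-Phe p-nitroanilide. In the no-preincubation variant, inhibitor and substrate were mixed first and enzyme was added to start. Progress read at 410 nm.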

Assay [3] can be described thus: Inhibition of chymotrypsin in presence of 0.1% Triton X-100. Put shortly:
as §1

The target of assay [4] is T1, Cruzipain (Trypanosoma cruzi, UniProt P25779). Briefly: Inhibition of cruzain in presence of 0.01% Triton X-100. The method in brief: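 Recombinant cruzain (10 nM) in 0.1 M sodium acetate pH 5.5 with 5 mM DTT and 0.01% Triton X-100, substrate 2.5 µM Z-Phe-Arg-AMC. Cleavage read fluorimetrically in 96-well format, excitation 355 nm, emission 460 nm.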
Assay [5] can be described thus: Inhibition of malate dehydrogenase. Put shortly: (§2)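 Malate dehydrogenase (2 nM) incubated 5 min with inhibitor, then reaction started with 200 µM oxaloacetic acid plus 200 µM NADH. In the no-preincubation variant, inhibitor, oxaloacetate and NADH were mixed first and enzyme was added last. NADH consumption followed at 340 nm.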
A short description of assay [6]: Inhibition of beta-lactamase AmpC in presence of 0.1% Triton X-100. Put shortly: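 Cuvette assay with 1 nM AmpC β-lactamase and 200 µM nitrocefin, Triton X-100 at either 0.00002 or 0.1%. Compound and enzyme preincubated 5 min, then substrate added to start the reaction. Nitrocefin hydrolysis read at 482 nm by UV–visible spectrophotometry at room temperature.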

Assay [7] deals with T1, Cruzipain. Description: Inhibition of cruzain.
Assay [8] can be described thus: Inhibition of malate dehydrogenase in presence of 0.1% Triton X-100. The method in brief: as §2

As a reminder, the IC50 is the concentration that inhibits the measured activity by half. As a reminder, the Ki is a dissociation constant, usually derived from enzyme kinetics or from competition with a known ligand. Higher therefore signals weaker binding.

T1 sequence (P25779 whole entry): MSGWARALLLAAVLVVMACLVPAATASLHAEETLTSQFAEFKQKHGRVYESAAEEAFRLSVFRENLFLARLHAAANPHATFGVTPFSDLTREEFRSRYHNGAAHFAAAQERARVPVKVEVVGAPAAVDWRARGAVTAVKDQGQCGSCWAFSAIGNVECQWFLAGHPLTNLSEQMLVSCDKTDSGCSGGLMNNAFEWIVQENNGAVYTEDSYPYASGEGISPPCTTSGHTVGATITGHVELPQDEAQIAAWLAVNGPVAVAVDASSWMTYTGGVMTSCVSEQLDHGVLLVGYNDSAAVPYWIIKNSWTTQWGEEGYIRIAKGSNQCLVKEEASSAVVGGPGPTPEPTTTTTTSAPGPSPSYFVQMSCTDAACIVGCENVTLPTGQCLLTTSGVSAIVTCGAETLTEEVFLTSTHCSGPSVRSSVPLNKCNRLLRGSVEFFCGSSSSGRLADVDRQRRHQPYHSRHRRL

`c1cc2c3c(c1)c1c(n3CCNC2)CCCC1`: the 50% inhibitory concentration (IC50) in assay [1] and in assay [2] was greater than 600 µM throughout.
As to `CC(C)(C)OC(=O)NCCc1nnc(S(=O)(=O)Cc2ccc(Cl)cc2Cl)o1`, the IC50 in assay [1] was less than 1 µM; in assay [3] it was less than 1 µM; in assay [4], 470 µM; in assay [5], greater than 600 µM; in assay [6], less than 1 µM; in assay [2], less than 1 µM. This compound registered an IC50 in assay [7] of 95 µM.
With `O=C(CC1(O)C(=O)Nc2cc(Cl)cc(Cl)c21)c1ccccc1O` (stereo not given), the 50% inhibitory concentration (IC50) in assay [1] was greater than 600 µM; in assay [3], greater than 600 µM; in assay [4] it was 170 µM; in assay [6], greater than 600 µM; in assay [2], greater than 600 µM; in assay [7], 73 µM.
In the case of `N#Cc1cccc(-c2nc(NCc3cccnc3)c3ccccc3n2)c1`, the concentration for half-maximal inhibition (IC50) in assay [1] and in assay [2] was greater than 600 µM throughout.
For the compound `COc1ccc(-c2cc(C(=O)NCc3ccccc3)no2)cc1OC`, the IC50 in assay [1] and in assay [2] was greater than 600 µM in each case.
In the case of `CCOC(=O)/C(C(C)=O)=C1\OC(=O)c2ccccc21`, the 50% inhibitory concentration (IC50) in assay [1] is 43 µM; in assay [4], less than 600 µM; in assay [6], 58 µM; in assay [7], less than 600 µM.
With `CCCC12CN(C(=O)c3ccc(OC)cc3)CC(C)(CN(C(=O)c3ccc(OC)cc3)C1)C2=O`, the concentration for half-maximal inhibition (IC50) in assay [1] is 15 µM; in assay [3], greater than 600 µM; in assay [4], greater than 600 µM; in assay [5], greater than 600 µM; in assay [6] it was 95 µM; in assay [2] it was less than 1 µM. Further, the concentration for half-maximal inhibition (IC50) in assay [7] was greater than 600 µM.
In turn, `O=C(O)c1ccc2c(c1)C(=O)N([C@H](Cc1c[nH]c3ccccc13)C(=O)O)C2=O` returned an inhibitory constant (Ki) in assay [1] of 17 µM. In other words, the double-digit micromolar range.
Consider `O=C(NCCc1ccccc1)C1CCCN(S(=O)(=O)c2cccc3nsnc23)C1` (stereo not given), for which the half-inhibitory concentration (IC50) in assay [1] is greater than 600 µM; in assay [3], 345 µM; in assay [5], greater than 600 µM; in assay [2], 220 µM.
On to `O=C(Nc1nc2n(n1)C(c1ccccc1)C=C(c1ccccc1)N2)c1ccco1` (stereo not given), for which the IC50 in assay [1] was less than 600 µM; in assay [3], 27 µM; in assay [6] it was less than 600 µM; in assay [2] it was 7 µM.
With `CC(C)(C)OC(=O)NCc1nnc(S(=O)(=O)Cc2ccc(Cl)cc2Cl)o1`, the IC50 in assay [1] is less than 1 µM; in assay [8], greater than 600 µM; in assay [3], less than 1 µM; in assay [4] it was 410 µM; in assay [5], greater than 600 µM; in assay [6] it was less than 1 µM. Also, the results for the 50% inhibitory concentration (IC50) in assay [2] and in assay [7] were less than 1 µM and 95 µM, respectively.
In assay [1], `O=C(O)c1ccc2c(c1)C(=O)N(CCc1ccc(O)cc1)C2=O` registered an inhibition constant (Ki) of 360 µM.
With `CCOc1ccccc1CNC(=O)c1cc2occc2n1C`, the IC50 in assay [1] is greater than 600 µM.
Turning to `CS(=O)(=O)N1CCC(C(=O)N2CCC(Cc3ccccc3)CC2)CC1`, the IC50 in assay [1], in assay [3], in assay [6] and in assay [2] was greater than 600 µM in each case.
`CCOC(=O)SC1=N/C(=C/c2ccc(N(C)C)cc2)C(=O)S1`: the half-maximal inhibitory concentration (IC50) in assay [1] was 60 µM; in assay [8], greater than 600 µM; in assay [3], 8 µM; in assay [4] it was 73 µM; in assay [5] it was 200 µM; in assay [6], greater than 600 µM. Also, the IC50 in assay [2] and in assay [7] was less than 1 µM throughout.
In the case of `CN(C)C/C=C(\c1ccc(Br)cc1)c1cccnc1`, the concentration for half-maximal inhibition (IC50) in assay [1] and in assay [2] was greater than 600 µM throughout.
Regarding `S=C(S)OC1CC2CC1C1CCCC21` (stereo not given), the half-inhibitory concentration (IC50) in assay [1] is 270 µM; in assay [3], greater than 600 µM; in assay [4], greater than 600 µM; in assay [5], greater than 600 µM; in assay [6], greater than 600 µM; in assay [2] it was 270 µM. In assay [7], this compound yielded a half-maximal inhibitory concentration (IC50) of 15 µM.
With `CC(C)C[C@H](N)c1nnc(S(=O)(=O)Cc2ccc(F)cc2)o1`, the 50% inhibitory concentration (IC50) in assay [1] is 600 µM; in assay [3], 170 µM; in assay [5] it was greater than 600 µM; in assay [6] it was 600 µM; in assay [2] it was 270 µM.
As for `CC1=C/C(=C\c2ccc3c(c2)OCO3)C(=O)S1`, the IC50 in assay [1] and in assay [2] was greater than 600 µM throughout.
Regarding `COc1cccc(-c2nccc(-n3ccnc3)n2)c1`, the IC50 in assay [1] and in assay [2] was greater than 600 µM in each case.
As for `O=C(Oc1cccnc1)c1cc2ccccc2oc1=O`, the half-maximal inhibitory concentration (IC50) was 55 µM in assay [1]; 37 µM in assay [3]; 90 µM in assay [4]; 43 µM in assay [6]; 37 µM in assay [2]; 70 µM in assay [7].
In the case of `O=C(O)c1ccc2c(c1)C(=O)N([C@@H](Cc1ccc(O)cc1)C(=O)O)C2=O`, the affinity in assay [1] corresponds to a Ki of 158 µM.
On the same count and under the same terms, in the case of `O=C(O)CN1C(=O)c2ccc(C(=O)O)cc2C1=O` it was 6900 µM.
As to `COc1cccc2cc(C(=O)n3ccc(C)n3)c(=O)oc12`, the IC50 is 25 µM in assay [1]; 70 µM in assay [3]; 106 µM in assay [4]; greater than 600 µM in assay [5]; 20 µM in assay [6]; 70 µM in assay [2]. In assay [7], this compound displayed a half-inhibitory concentration (IC50) of 120 µM.
On to `N[C@@H](Cc1cc(-c2ccc(Cl)cc2Cl)cc(CP(=O)(O)O)c1O)C(=O)O`, for which the IC50 was 160 µM in assay [1]; 400 µM in assay [3]; 158 µM in assay [4]; greater than 600 µM in assay [5]; 220 µM in assay [6]; 270 µM in assay [2]. Moreover, in assay [7], the IC50 turned out to be 77 µM.
`CCOC(=O)C1=C(c2ccccc2)NC(SCC(=O)Nc2ccc(C)cc2)=C(C#N)C1c1ccco1` (stereo not given): the half-maximal inhibitory concentration (IC50) in assay [1] is 22 µM; in assay [8], 106 µM; in assay [3], greater than 600 µM; in assay [4] it was 120 µM; in assay [5], 5 µM; in assay [6], greater than 600 µM. For the same compound, the half-inhibitory concentration (IC50) in assay [2] and in assay [7] was less than 1 µM throughout.
`O=C(O)c1ccc2c(c1)C(=O)N([C@H](Cc1cccc3ccccc13)c1nnn[nH]1)C2=O` had an inhibitory constant (Ki) in assay [1] of 41 µM.
On the same count and under the same terms, in the case of `O=C(O)c1ccc2c(c1)C(=O)N([C@H](Cc1ccc3ccccc3c1)C(=O)O)C2=O` it was 14 µM.
Take `COc1cccc(-c2ccc3ncnc(NCc4ccc(OC)cc4OC)c3c2)c1`: the IC50 in assay [1] and in assay [2] was greater than 600 µM each time.
In assay [1], `COc1cc2c(=O)n(Cc3ccco3)c(=O)n(CC(=O)c3cccc(Br)c3)c2cc1OC` showed an IC50 greater than 600 µM.
Regarding `O=C(O)c1ccc2c(c1)C(=O)N(C(Cc1ccc(O)cc1)C(=O)O)C2=O` (racemic), the inhibition constant (Ki) in assay [1] worked out at 140 µM. In addition, the IC50 in assay [4] was greater than 10000 µM; in assay [6] it was 210 µM; in assay [2], greater than 10000 µM; in assay [7] it was greater than 10000 µM.
`CSCCC(C(=O)O)N1C(=O)c2ccc(C(=O)O)cc2C1=O` (racemic) displayed a Ki in assay [1] of 1300 µM. This counts as millimolar.
The same measure, in the same setting: in the case of `O=C(O)c1ccc2c(c1)C(=O)N(C(Cc1ccccc1)C(=O)O)C2=O` (racemic) it was 210 µM.
Still for that read-out and setting: in the case of `CC(C)CC(C(=O)O)N1C(=O)c2ccc(C(=O)O)cc2C1=O` (racemic) it was 1200 µM; in that of `O=C(O)C(Cc1ccccc1)N1C(=O)c2ccccc2C1=O` (racemic), 830 µM.
For the compound `CC(C)[C@H](NC(=O)OC(C)(C)C)c1nnc(S(=O)(=O)Cc2c(F)cccc2Cl)o1` (stereo in doubt), the IC50 in assay [4] and in assay [7] was less than 1 µM throughout.

(Values after ChEMBL document CHEMBL1142414, “Comprehensive mechanistic analysis of hits from high-throughput and docking screens against beta-lactamase” (J Med Chem, 2008).)
